An excerpt weighted towards active compounds, which were near 4.1% of everything screened.
MrgX1 agonist: activates human MrgX1 receptor signaling; Q96LB2; MrgX1-HEK293 cells, Fluo-4 calcium fluorescence, agonist mode; hits give high values; B-score at 10 µM; 310,000 compounds, 0.44% hits;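 active = calcium response B-score plate-corrected fluorescence ratio at least 3 library SD, with starting fluorescence B-score inside 5 SD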
Target sequence (Q96LB2 whole entry, looked up): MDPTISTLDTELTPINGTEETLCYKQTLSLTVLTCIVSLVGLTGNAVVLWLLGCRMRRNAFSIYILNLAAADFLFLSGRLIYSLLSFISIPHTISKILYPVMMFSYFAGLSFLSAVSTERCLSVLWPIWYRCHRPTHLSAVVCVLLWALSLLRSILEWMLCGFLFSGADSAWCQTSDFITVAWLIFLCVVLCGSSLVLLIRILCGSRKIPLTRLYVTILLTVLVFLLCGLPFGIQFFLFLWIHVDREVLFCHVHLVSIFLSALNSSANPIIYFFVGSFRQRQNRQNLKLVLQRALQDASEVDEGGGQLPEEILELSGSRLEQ
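Test system: HEK293 cells stably expressing human MrgX1 receptor; amount: 15,000 cells per well; doses: compound delivered in addition one of three; times: overnight plating before 1 h dye loading; detection: Fluo-4 NW calcium-flux fluorescence, kinetic read; read-out basis: B-scored fluorescence response ratio; controls: positive and negative controls per plate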
RGS4 inh: human RGS4 inhibition; HEK293 M3R/RGS4 inducible, Fluo-4 calcium flux; hits give high values; triggered by carbachol at its EC20; B-score at 10 µM; 310,000 compounds, 0.45% hits; AID 463165;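 active = B-score, a plate-corrected calcium signal, over three deviations above library mean, with baseline fluorescence within five deviations of library mean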;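 note: RGS4 expression induced by doxycycline in cells with stable M3 receptor; B-score is computed from the integrated fluorescence ratio over baseline after carbachol; higher B-score means a larger calcium signal and so more RGS4 inhibition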
Target sequence (P49798 whole entry, looked up): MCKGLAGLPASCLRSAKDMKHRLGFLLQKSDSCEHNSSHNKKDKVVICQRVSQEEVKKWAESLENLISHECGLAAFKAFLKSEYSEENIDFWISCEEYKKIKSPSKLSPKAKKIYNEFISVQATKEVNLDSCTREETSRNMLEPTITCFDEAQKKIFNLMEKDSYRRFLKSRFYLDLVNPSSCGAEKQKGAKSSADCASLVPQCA
MrgX1 allo act: allosterically activates human MrgX1 receptor signaling | B-score at 10 µM | MrgX1-HEK293, Fluo-4 calcium flux, FDSS; hits give high values | AID 588675 | Q96LB2 | 310,000 compounds, 0.63% hits;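 active = plate-corrected calcium response at least 3 library SD above typical, normal starting fluorescence, not activating the receptor alone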;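 note: compound read alongside a low EC10 to EC30 dose of BAM8-22 agonist; peak minus trough fluorescence over baseline measured at the second addition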
Kir21 inh: blocks the mouse Kir2.1 inward-rectifier potassium channel; B-score at 10 µM; P35561; HEK293-Kir2.1, FluxOR thallium flux fluorescence; hits give low values; AID 1672; 310,000 compounds, 0.85% hits;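 active = fluorescence ratio B-score at or below minus 3 SD of library scores, with starting-brightness B-score within 2 SD, cut at about -4.2 in these data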;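 note: channel flux triggered by added potassium and thallium sulfate stimulus; B-score of peak minus minimum fluorescence over baseline after thallium stimulus; more negative B-score means stronger Kir2.1 block with less thallium influx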
RGS4 pot: RGS4 potentiation or activation; HEK293 M3R/inducible RGS4, carbachol calcium flux Fluo4; hits give low values; B-score at 10 µM; 310,000 compounds, 0.92% hits;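 active = B-score of the integrated calcium signal more than 4 SD below the library mean, with starting fluorescence not abnormally high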;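 note: negative B-score means reduced calcium response which marks RGS4 activation or potentiation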
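test system = HEK293 cells with stable M3R and inducible RGS4 | schedule = recording 10 s baseline at 1 Hz, 100 s post-agonist | technique = Fluo4-AM (2 µM) calcium-flux fluorescence, kinetic read | measure = Agonist-evoked peak-minus-minimum fluorescence over baseline, integrated ratio, B score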
MrgX1 antag: human MrgX1 receptor antagonism, primary screen; 310,000 compounds, 1.3% hits; MRGX1-HEK293 calcium flux, Fluo-4, BAM8-22 antagonism; hits give low values; B-score at 10 µM; Q96LB2;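 active = calcium-response B-score plate-corrected more than 3 library SD below zero, starting fluorescence within 5 deviations, no agonist response on first addition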;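 note: peak minus trough fluorescence over baseline after final BAM8-22 challenge near maximal dose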
RGS4 inh valid: validation of RGS4 inhibitors; calcium response, % at 10 µM; 1,700 compounds, 65% hits; shares compounds with RGS4 inh; HEK293 M3R/RGS4, carbachol calcium Fluo-4 fluorescence; carbachol added at its EC20; 0 = buffer wells, 100 = carbachol control;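 active = duplicate-averaged calcium response above the buffer-only control mean plus 5 SD of those controls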;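 note: integrated fluorescence ratio F max minus min over baseline F0; higher response in RGS4-induced cells means RGS4 inhibition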
M3R Ca ctr: checks RGS4 inhibitor effects in non-induced HEK293 M3R cells; shares compounds with RGS4 inh; carbachol calcium Fluo-4; submaximal (EC20) carbachol stimulus; buffer wells 0%, carbachol control wells 100%; activity (percent), % at 10 µM; 1,900 compounds, 20% hits; call rule not given here;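 note: RGS4 induction absent so cells express M3R without RGS4; higher means more calcium signal and flags a non-specific hit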
RGS4 inh ctr2: second RGS4 inhibitor counter-screen in uninduced cells lacking carbachol; AID 493001; HEK293 M3R/RGS4 non-induced, Fluo-4 calcium, no carbachol; normalised: buffer wells 0%, carbachol wells 100%; 1,900 compounds, 22% hits; shares compounds with RGS4 inh; calcium response (agonist-mode artifact), % at 10 µM;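 active = duplicate-averaged calcium rise in uninduced cells above buffer wells' mean plus 5 SD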
Of the large screens only hits and unclear results are named; the others gave an inactive call (follow-up assays come after a bar, where shown).

COc1ccc(NC(=S)NC23CN4CN(CN(C4)C2)C3)cc1	none
O=C(CC1Nc2ccccc2NC1=O)Nc1cc(Cl)cc(Cl)c1 (stereo unspecified)	RGS4 inh 14.6 | RGS4 inh valid 24.0% | M3R Ca ctr inactive | RGS4 inh ctr2 18.5%
CCOCCCNC(=O)c1cn(CC)c2ccc(S(=O)(=O)N3CCOCC3)cc2c1=O	none
CCC(=O)Nc1ccc(C=C(C(C)=O)C(C)=O)cc1	RGS4 inh 5 | RGS4 inh valid 56.5% | M3R Ca ctr 29.0% | RGS4 inh ctr2 16.0%
COc1cc(/C=C2/C(=N)N3N=C(CC(=O)N4CCOCC4)SC3=NC2=O)ccc1OC(C)c1ccccc1 (stereo unspecified)	none
Cc1nc(-c2ccccc2)sc1C(=O)/C=C/c1ccc(Cl)cc1	RGS4 inh 11.5 | RGS4 inh valid 7.5% | M3R Ca ctr 29.5% | RGS4 inh ctr2 16.0%
Cn1cnc2c(N3CCCCC3)nccc21	none
CCC(CC)c1nnc(NC(=O)C2CCCO2)s1 (stereo unspecified)	none
O=C1N/C(=C/c2ccc(Br)cc2)C(O)=C1C=NCc1ccccc1	none
Cc1ccc(Nc2cc(C)c3c(O)cccc3n2)cc1C	none
CCOC(=O)/C=C/C(=O)Nc1ccc(S(=O)(=O)Nc2nccs2)cc1	RGS4 inh 5.02 | RGS4 inh valid 23.0% | M3R Ca ctr inactive | RGS4 inh ctr2 inactive
COc1ccc(C2C(C#N)=C(N)Oc3cc(O)ccc32)cc1OC (stereo unspecified)	none | M3R Ca ctr inactive | RGS4 inh ctr2 inactive
Cc1ccc(CCNC(=O)C2CCN(S(=O)(=O)N3CCCCC3)CC2)cc1	none
Cc1ccc(SCCNS(=O)(=O)c2ccc(F)cc2)cc1	none
CC1=NOC(=O)/C1=C/c1ccc(O)c(Cl)c1	MrgX1 agonist 37.4, RGS4 inh 8.25 | RGS4 inh valid 17.0% | M3R Ca ctr inactive | RGS4 inh ctr2 50.5%
CCOC(=O)C(=Cc1cc(=O)c(OC)co1)C(=O)OCC	RGS4 inh 8.01, Kir21 inh -7.35 (no result: MrgX1 agonist, MrgX1 allo act, MrgX1 antag) | RGS4 inh valid 15.0% | M3R Ca ctr inactive | RGS4 inh ctr2 14.5%
O=C(CC1Nc2cccc3cccc(c23)NC1=O)Nc1ccc(F)cc1 (stereo unspecified)	RGS4 inh 5.33 | RGS4 inh valid 34.0% | M3R Ca ctr inactive | RGS4 inh ctr2 inactive
COc1ccc2c(c1OC)C(=O)OC2Nc1nc(-c2ccc(-c3ccccc3)cc2)cs1 (stereo unspecified)	none | RGS4 inh valid inactive | M3R Ca ctr inactive | RGS4 inh ctr2 8.0%
Cc1nn(CC(=O)NCc2cccs2)c(=O)c2nn(-c3ccccc3)c(C)c12	none | RGS4 inh valid inactive | M3R Ca ctr inactive | RGS4 inh ctr2 inactive
COc1ccc(C(=O)/C=C2/C(=O)Nc3ccccc32)cc1	RGS4 inh 7 | RGS4 inh valid 16% | M3R Ca ctr inactive | RGS4 inh ctr2 inactive
NC(=O)CSc1nccn1Cc1ccccc1	none
Cc1ccc(C)c(/C=C2\CCn3c2nc2cc(C(=O)O)ccc2c3=O)c1	none | RGS4 inh valid inactive | M3R Ca ctr inactive | RGS4 inh ctr2 inactive
O=C1c2cccc3c([N+](=O)[O-])c(O)cc(c23)C(=O)N1Nc1ccccc1	RGS4 inh 6.3 | RGS4 inh valid 11.5% | M3R Ca ctr inactive | RGS4 inh ctr2 inactive
Cc1cccc(NS(=O)(=O)c2nnc(NC(=O)c3ccc(Cl)cc3)s2)c1	none
COc1ccc(CN2CCN(C(C)C)C(CCO)C2)cc1Cn1cccn1 (stereo unspecified)	none
O=C(/C=C/c1cccc([N+](=O)[O-])c1)c1ccc([N+](=O)[O-])o1	RGS4 inh 12.8 | RGS4 inh valid 30.0% | M3R Ca ctr inactive | RGS4 inh ctr2 inactive
COc1ccc(OC)c(NC(=O)C(=O)NCc2ccncc2)c1	RGS4 inh 4.81 | RGS4 inh valid 10.5% | M3R Ca ctr inactive | RGS4 inh ctr2 inactive
N#Cc1ccc(/C=C/C(=O)c2cccnc2)cc1	RGS4 inh 18.9, Kir21 inh -8.99 | RGS4 inh valid 46.0% | M3R Ca ctr inactive | RGS4 inh ctr2 inactive
COC(=O)c1ccc(C2/C(=C(/O)c3ccc(OC)cc3)C(=O)C(=O)N2c2cc(C)on2)cc1 (stereo unspecified)	none
CCc1cccc(CC)c1NC(=S)NCCc1c(C)[nH]c2ccc(C)cc12	none | M3R Ca ctr inactive | RGS4 inh ctr2 inactive
Cc1ccccc1CCNC(=O)Cn1nc(C)c2c(C)n(-c3ccccc3)nc2c1=O	none
O=C(CSCC(=O)N1CCN(c2ccccc2)CC1)Nc1nc(-c2ccc(Cl)s2)cs1	none | RGS4 inh valid inactive | M3R Ca ctr inactive | RGS4 inh ctr2 inactive
CNC[C@H](O)c1ccc(O)c(O)c1	MrgX1 agonist 38.7, RGS4 inh 4.91 | RGS4 inh valid 31.5% | M3R Ca ctr 57.0% | RGS4 inh ctr2 inactive
Cc1ccc(/C=N/N2CCN(Cc3ccc(C)cc3)CC2)cc1	none | RGS4 inh valid inactive | M3R Ca ctr inactive | RGS4 inh ctr2 inactive
O=C1ON=C(c2cccc([N+](=O)[O-])c2)/C1=C/c1ccc(O)cc1	RGS4 inh 16.4, Kir21 inh -6.76 | RGS4 inh valid 44.5% | M3R Ca ctr inactive | RGS4 inh ctr2 29.0%
Cc1cccc(Nc2nc(N3CCCC3)nc(N3CCCC3)n2)c1	none | RGS4 inh valid inactive | M3R Ca ctr inactive | RGS4 inh ctr2 inactive
N#C/C(=C\c1ccc([N+](=O)[O-])cc1)c1nc(C2CC2)cs1	RGS4 inh 12.8 | RGS4 inh valid inactive | M3R Ca ctr inactive | RGS4 inh ctr2 56.0%
Cc1nc2nc(SCc3ccc([N+](=O)[O-])cc3)[nH]c2cc1Br	none
Cc1cc(C)cc(-n2c3nc4ccccc4nc3c3c(=O)n(Cc4ccco4)cnc32)c1	RGS4 inh 5.87 | RGS4 inh valid 11.5% | M3R Ca ctr inactive | RGS4 inh ctr2 15.0%
O=C1ON=C(c2ccccc2)/C1=C/c1ccc(O)c(O)c1	RGS4 inh 5.72, Kir21 inh -5.22 | RGS4 inh valid 26.5% | M3R Ca ctr inactive | RGS4 inh ctr2 53.0%
COC(=O)C1=C(C)N(C)C(=O)/C1=C\c1cccs1	none
O=C(O)c1ccc2c(=O)n3c(nc2c1)/C(=C/c1ccc(Cl)c(Cl)c1)CC3	RGS4 inh 15.7 | RGS4 inh valid 29.5% | M3R Ca ctr inactive | RGS4 inh ctr2 inactive
Oc1ccc(/C=N/Nc2ccc(C(F)(F)F)cn2)cc1	none | M3R Ca ctr inactive | RGS4 inh ctr2 inactive
COc1ccc(CCNC(=O)CCC2COc3ccccc3O2)cc1OC (stereo unspecified)	none | RGS4 inh valid inactive | M3R Ca ctr inactive | RGS4 inh ctr2 inactive
O=C/C=C/c1c(-c2ccccc2)cc2oc3ccccc3cc1-2	MrgX1 agonist 35, RGS4 inh 24.2 | RGS4 inh valid 15.5% | M3R Ca ctr inactive | RGS4 inh ctr2 inactive

Assay outcomes as filed in PubChem BioAssay.
